From the array DNA melting data of Ke et al. (doi:10.1101/2024.01.08.574731) come the findings set out here.

Data set [1] in a line: melting temperature; fluorescence melt of hairpins on a sequencing array, two-state fit, raised by 9.35 °C to match UV melts. The settings on record: sodium 0.088 M. In a few lines:
(§1)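 Bootstrapped two-state fits yielded melting temperature and folding enthalpy for library hairpins. Cy3 fluorescence, with annealed Cy3 and quencher oligos, was imaged on a sequenced MiSeq flow cell in 50 mM Na-HEPES pH 8.0, 25 mM NaCl in 2.5 °C steps up to 60 °C, and normalised to pre-quench Cy3 and to control constructs. Four replicates were combined by inverse variance, and fitted temperatures were raised by 9.35 °C to match UV melts.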

Data set [2] is described as follows: folding enthalpy; higher = less favourable; fluorescence melt of hairpins on a sequencing array, two-state fit. The settings on record: sodium 0.088 M. In a few lines: as §1

For GTGCCTGGAAACGGGCAC (((((.(....).))))), the Tm in data set [1] was 65.5 °C. Besides, the folding enthalpy in data set [2] is -36.8 kcal/mol.

Regarding GTGCCTGGAAACGGGTAC ((.((.(....).)).)), the Tm in data set [1] is 44 °C. Also, the folding enthalpy in data set [2] is -18.6 kcal/mol.

GTGCGACGAAAGTCCAC (((.(((....)))))): the Tm in data set [1] amounted to 52 °C. Further, the folding enthalpy in data set [2] was -29.4 kcal/mol.

Consider GTGCGAGGAAACCCGCAC (((((.(....).))))), for which, in data set [1], the Tm was 58.1 °C. In addition, in data set [2], the folding enthalpy was -34.6 kcal/mol.

GTGCGCCGAAAGGCCAC (((.(((....)))))): in data set [1], the Tm was determined as 58.6 °C. In data set [2], the folding enthalpy was -21.3 kcal/mol.

Turning to GTGCGCCGAAAGGCCCAC (((.(((....))).))), in data set [1], the Tm stood at 48.5 °C. Further, the folding enthalpy in data set [2] was -24.4 kcal/mol.

GTGCGCGAAAGCGAACAC ((((((....)))..))): in data set [1], the Tm was 58.5 °C. For the same sequence, the folding enthalpy in data set [2] was -12.6 kcal/mol.

Consider GTGCGCGAAAGCGACAC ((((((....))).))), for which, in data set [1], the Tm was found to be 63.8 °C. Besides, in data set [2], the folding enthalpy was -16.9 kcal/mol.

Turning to GTGCGCGGAAACGTGCAC ((((.((....)).)))), the Tm in data set [1] was found to be 67.5 °C. The folding enthalpy in data set [2] was -35.4 kcal/mol.

GTGCGTACGAAAGTACAC (((..(((....)))))): the Tm in data set [1] worked out at 54.1 °C. In data set [2], the folding enthalpy was -10.5 kcal/mol.

In the case of GTGCGTCGAAAGACACAC (((.(((....))).))), in data set [1], the Tm turned out to be 53.5 °C. The folding enthalpy in data set [2] was -39 kcal/mol.

In the case of GTGCGTCGAAAGACCAC (((.(((....)))))), in data set [1], the Tm was 56.2 °C. Also, the folding enthalpy in data set [2] is -29.6 kcal/mol.

On to GTGCGTGCGAAAGCACAC (((..(((....)))))), for which the Tm in data set [1] turned out to be 63.5 °C. Further, the folding enthalpy in data set [2] is -9.15 kcal/mol.

For GTGCGTGGAAACGCGCAC (((((.(....).))))), the Tm in data set [1] was 65.6 °C. The folding enthalpy in data set [2] is -23.7 kcal/mol.

As for GTGCGTTCGAAAGAACAC (((..(((....)))))), in data set [1], the Tm is 54.1 °C. In addition, in data set [2], the folding enthalpy is -11.7 kcal/mol.

For the sequence GTGCTACCGAAAGGTCAC (((..(((....)))))), the Tm in data set [1] was determined as 37 °C. Further, in data set [2], the folding enthalpy is -15.5 kcal/mol.

GTGCTAGGAAACCAGCAC (((((.(....).))))): the Tm in data set [1] turned out to be 49.9 °C. The folding enthalpy in data set [2] was -37 kcal/mol.

In the case of GTGCTCACGAAAGTGCAC (((..(((....)))))), the Tm in data set [1] was determined as 48.3 °C. The folding enthalpy in data set [2] was -19.9 kcal/mol.

In the case of GTGCTGCGAAAGCACAC (((.(((....)))))), in data set [1], the Tm was 55.3 °C. Further, the folding enthalpy in data set [2] is -19.4 kcal/mol.

For the sequence GTGCTGCGAAAGCACCAC (((.(((....))).))), the Tm in data set [1] turned out to be 52.6 °C. The folding enthalpy in data set [2] was -15 kcal/mol.

With GTGCTGGCGAAAGCCCAC (((..(((....)))))), the Tm in data set [1] was determined as 49.3 °C. In data set [2], the folding enthalpy was -10.3 kcal/mol.

Turning to GTGCTGGGAAACTAGCGC (.(((.(....).))).), the Tm in data set [1] worked out at 45.5 °C. In addition, the folding enthalpy in data set [2] is -29.7 kcal/mol.

For GTGCTGGGAAACTGGCAC ((((..(....)..)))), in data set [1], the Tm was found to be 49.7 °C. Also, in data set [2], the folding enthalpy is -26.2 kcal/mol.

Take GTGCTTCGAAAGAAACAC (((.(((....))).))): the Tm in data set [1] is 45.6 °C. Further, in data set [2], the folding enthalpy was -36 kcal/mol.

With GTGCTTCGAAAGAACAC (((.(((....)))))), the Tm in data set [1] came out at 42.8 °C. In addition, in data set [2], the folding enthalpy is -32.1 kcal/mol.

Consider GTGCTTGGAAACAAACAC (((.(((....))).))), for which, in data set [1], the Tm worked out at 39.1 °C. In data set [2], the folding enthalpy is -28.9 kcal/mol.

Turning to GTGCTTGGAAACAAGTGC (..((((....))))..), in data set [1], the Tm came out at 43 °C. Besides, in data set [2], the folding enthalpy is -21 kcal/mol.

With GTGCTTGGAAACGAGTAC ((.((.(....).)).)), in data set [1], the Tm is 35 °C. Besides, the folding enthalpy in data set [2] was -19.3 kcal/mol.

Consider GTGGAAGGAAACTTCCGC (.(((((....))))).), for which, in data set [1], the Tm was 51.1 °C. For the same sequence, the folding enthalpy in data set [2] is -24.1 kcal/mol.

As to GTGGAAGGAAACTTTCGC (.(.(((....))).).), the Tm in data set [1] stood at 30 °C. The folding enthalpy in data set [2] was -20 kcal/mol.

As for GTGGACCGAAAGGTTCAC (((.(((....))).))), the Tm in data set [1] worked out at 59.8 °C. Besides, in data set [2], the folding enthalpy was -36.7 kcal/mol.

In the case of GTGGACGAAAGTCCCAC ((((((....))).))), in data set [1], the Tm was determined as 48.8 °C. The folding enthalpy in data set [2] is -12.1 kcal/mol.

As to GTGGACGAAAGTCGACAC ((((((....)))..))), in data set [1], the Tm is 47.5 °C. In addition, in data set [2], the folding enthalpy was -21.8 kcal/mol.

Consider GTGGACGAAAGTCTTCAC ((((((....)))..))), for which the Tm in data set [1] worked out at 32.4 °C. Also, in data set [2], the folding enthalpy was -12.8 kcal/mol.

As to GTGGACGGAAACGTCTAC ((.((((....)))).)), the Tm in data set [1] is 52.2 °C. In addition, the folding enthalpy in data set [2] was -24.9 kcal/mol.

Consider GTGGACGGAAACGTCTGC (..((((....))))..), for which the Tm in data set [1] amounted to 49.2 °C. Besides, the folding enthalpy in data set [2] was -15.8 kcal/mol.

For GTGGACTCGAAAGAGCAC (((..(((....)))))), the Tm in data set [1] came out at 39.7 °C. Further, the folding enthalpy in data set [2] was -21.4 kcal/mol.
